In ChEMBL document CHEMBL4699573, “Design, Synthesis, and Pharmacological Evaluation of Analogues Derived from the PLEV Tetrapeptide as Protein-Protein Interaction Modulators of Voltage-Gated Sodium Channel 1.6” (J Med Chem, 2020):
Residues, ends and D or L forms follow the SMILES beside them. *: point of attachment. Adamantane1carbonyl = O=C(C12CC3CC(CC(C3)C1)C2)*; OtBu = CC(C)(C)O*

Tests used:
[1] = biological target: T1, Fibroblast growth factor 14/SCN8A (Homo sapiens) (UniProt Q9UQD0+Q92915); assay: (§1) Modulation of recombinant human Nav1.6 C-terminal tail (1763 to 1976 residues)-FGF14 (64 to 252 residues) protein-protein interaction expressed in HEK293 cells assessed as long-term inactivation at depolarization cycle 2 at 10 uM incubated for 30 mins by cell patch clamp electrophysiology assay (reference value: 1 +/- 0.02); type: cell-based; settings: filed as modulator
Method in brief: (§2)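 HEK-Nav1.6 cells transiently transfected with FGF14 using Lipofectamine 2000, then exposed at least 30 min to 10 μM compound or 0.1% DMSO in the pH 7.3 HEPES extracellular solution. Whole-cell patch clamp with Cs-methanesulfonate internal solution, 70–80% capacitance and series-resistance compensation. Test steps from −100 to +60 mV. Student's t-test used.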

[2] = biological target: T2, Fibroblast growth factor 14 (Homo sapiens, UniProt Q92915); assay: Binding affinity to human recombinant FGF14 expressed in Escherichia coli BL21 assessed as dissociation constant by SPR analysis
T2 sequence (Q92915 whole entry): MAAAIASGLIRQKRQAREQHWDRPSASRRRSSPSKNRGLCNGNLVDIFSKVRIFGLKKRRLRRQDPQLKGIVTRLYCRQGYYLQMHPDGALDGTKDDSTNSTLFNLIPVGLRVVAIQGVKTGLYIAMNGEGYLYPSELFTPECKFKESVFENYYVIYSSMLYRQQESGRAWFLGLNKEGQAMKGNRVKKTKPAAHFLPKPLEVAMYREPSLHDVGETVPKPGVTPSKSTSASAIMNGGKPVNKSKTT
Method in brief: (§3)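 Biacore T100 runs with FGF14 (17,896 RU) or Nav1.6 C-tail (6,800 RU) amine-coupled on CM5 at pH 5.5. Compounds at 0.195–200 μM in PBS, 0.005% Tween-20, 2% DMSO; 50 μL/min at 25 °C. 120 s association, 150 s dissociation, DMSO calibration, blank subtraction. Rates from a Langmuir 1:1 fit; KD averages the kinetic and steady-state values. At least duplicate experiments.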

[3] = biological target: T3, Sodium channel protein type 8 subunit alpha (Homo sapiens, UniProt Q9UQD0); assay: (§4) Modulation of recombinant human Nav1.6 C-terminal tail (1763 to 1976 residues) expressed in HEK293 cells assessed as half activation voltage at 10 uM incubated for 30 mins by whole cell patch clamp electrophysiology assay (reference value: -25.4 +/- 1 mV); type: cell-based
Method in brief: (§5)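 Stable HEK-Nav1.6 cells without FGF14, incubated at least 30 min in extracellular solution (mM: 140 NaCl, 3 KCl, 1 MgCl2, 1 CaCl2, 10 HEPES, 10 glucose, pH 7.3) with compound (10 or 30 μM) or 0.1% DMSO. Whole-cell recording with Cs-methanesulfonate/EGTA/NaCl/HEPES pipette solution, 70–80% compensation. Steps −100 to +60 mV; tau measured at −10 mV. Student's t-test.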

[4] = biological target: T3, Sodium channel protein type 8 subunit alpha; assay: Modulation of recombinant human Nav1.6 C-terminal tail (1763 to 1976 residues) expressed in HEK293 cells assessed as long-term inactivation at depolarization cycle 4 at 10 uM incubated for 30 mins by whole cell patch clamp electrophysiology assay (reference value: 0.75 +/- 0.05); type: cell-based; settings: filed as modulator
[5] = biological target: T3, Sodium channel protein type 8 subunit alpha; assay: Modulation of recombinant human Nav1.6 C-terminal tail (1763 to 1976 residues) expressed in HEK293 cells assessed as peak current density at 30 uM incubated for 30 mins by whole cell patch clamp electrophysiology assay (reference value: -50.1 +/- 3.1 pA/pF); type: cell-based; method in brief: as §5
[6] = biological target: T1, Fibroblast growth factor 14/SCN8A (Homo sapiens); assay: Modulation of recombinant human Nav1.6 C-terminal tail (1763 to 1976 residues)-FGF14 (64 to 252 residues) protein-protein interaction expressed in HEK293 cells assessed as peak current density at 10 uM incubated for 30 mins by whole cell patch clamp electrophysiology assay (reference value: -19.3 +/- 1.3); type: cell-based; method in brief: as §2
[7] = biological target: T1, Fibroblast growth factor 14/SCN8A (Homo sapiens); assay: as §1, with “1976 residues) -FGF14” for “1976 residues)-FGF14”, “cycle 4” for “cycle 2”, “value: 0.98” for “value: 1”, “+/- 0.06)” for “+/- 0.02)”; type: cell-based; settings: filed as modulator
HEK293 = assay: Cytotoxicity against HEK293 cells assessed as reduction in cell viability measured after 18 hrs by celltiter-blue assay; settings: human, hek293, 18 h
[8] = biological target: T3, Sodium channel protein type 8 subunit alpha; assay: Modulation of recombinant human Nav1.6 C-terminal tail (1763 to 1976 residues) expressed in HEK293 cells assessed as long-term inactivation at depolarization cycle 3 at 10 uM incubated for 30 mins by whole cell patch clamp electrophysiology assay (reference value: 0.76 +/- 0.05); type: cell-based; settings: filed as modulator
[9] = biological target: T3, Sodium channel protein type 8 subunit alpha; assay: Modulation of recombinant human Nav1.6 C-terminal tail (1763 to 1976 residues) expressed in HEK293 cells assessed as long-term inactivation at depolarization cycle 2 at 10 uM incubated for 30 mins by whole cell patch clamp electrophysiology assay (reference value: 0.84 +/- 0.03); type: cell-based; settings: filed as modulator
[10] = biological target: T4, Fibroblast growth factor 14 (Homo sapiens) (UniProt Q92915); assay: Binding affinity to human recombinant FGF14 expressed in Escherichia coli BL21 assessed as assessed as induction of protein denaturation by measuring change in melting temperature at 50 uM by fluorescent dye based thermal shift assay; settings: filed as modulator
T4 sequence (whole entry): T2 sequence (Q92915 whole entry)

[11] = biological target: T1, Fibroblast growth factor 14/SCN8A (Homo sapiens); assay: Modulation of recombinant human Nav1.6 C-terminal tail (1763 to 1976 residues)-FGF14 (64 to 252 residues) protein-protein interaction expressed in HEK293 cells assessed as steady state half inactivation voltage at 10 uM incubated for 30 mins by whole cell patch clamp electrophysiology assay (reference value: -55.1 +/- 2 mV); type: cell-based; method in brief: as §2
[12] = biological target: T4, Fibroblast growth factor 14 (Homo sapiens); assay: Binding affinity to human recombinant FGF14 expressed in Escherichia coli BL21 assessed as dissociation rate constant by SPR analysis; settings: filed as modulator; method in brief: as §3
[13] = biological target: T1, Fibroblast growth factor 14/SCN8A (Homo sapiens); assay: as §4, with “1976 residues)-FGF14 (64 to 252” for “1976”, “residues) protein-protein interaction” for “residues)”, “by” for “by whole”, “-21.4” for “-25.4”, “mv)” for “mV)”; type: cell-based; method in brief: as §2
[14] = biological target: T3, Sodium channel protein type 8 subunit alpha; assay: Modulation of recombinant human Nav1.6 C-terminal tail (1763 to 1976 residues) expressed in HEK293 cells assessed as steady state half inactivation voltage at 10 uM incubated for 30 mins by whole cell patch clamp electrophysiology assay (reference value: -62 +/- 1.3 mV); type: cell-based; method in brief: as §5
[15] = biological target: T3, Sodium channel protein type 8 subunit alpha; assay: Binding affinity to human recombinant Nav1.6 C-terminal domain expressed in Escherichia coli BL21 assessed as assessed as induction of protein denaturation by measuring change in melting temperature at 10 uM by fluorescent dye based thermal shift assay; settings: filed as modulator, dose 50.0 µM
[16] = biological target: T1, Fibroblast growth factor 14/SCN8A (Homo sapiens); assay: as §1, with “as change in time constant of” for “as long-term”, “inactivation” for “inactivation at depolarization cycle 2”, “value: 1.58” for “value: 1”, “+/- 0.18 ms)” for “+/- 0.02)”; type: cell-based; settings: filed as modulator; method in brief: as §2
[17] = biological target: T3, Sodium channel protein type 8 subunit alpha; assay: Modulation of recombinant human Nav1.6 C-terminal tail (1763 to 1976 residues) expressed in HEK293 cells assessed as peak current density at 10 uM incubated for 30 mins by whole cell patch clamp electrophysiology assay (reference value: -50.1 +/- 3.1 pA/pF); type: cell-based; settings: filed as modulator; method in brief: as §5

T1 sequence (Q9UQD0 whole entry, looked up, one chain of several, the tested form may be a part): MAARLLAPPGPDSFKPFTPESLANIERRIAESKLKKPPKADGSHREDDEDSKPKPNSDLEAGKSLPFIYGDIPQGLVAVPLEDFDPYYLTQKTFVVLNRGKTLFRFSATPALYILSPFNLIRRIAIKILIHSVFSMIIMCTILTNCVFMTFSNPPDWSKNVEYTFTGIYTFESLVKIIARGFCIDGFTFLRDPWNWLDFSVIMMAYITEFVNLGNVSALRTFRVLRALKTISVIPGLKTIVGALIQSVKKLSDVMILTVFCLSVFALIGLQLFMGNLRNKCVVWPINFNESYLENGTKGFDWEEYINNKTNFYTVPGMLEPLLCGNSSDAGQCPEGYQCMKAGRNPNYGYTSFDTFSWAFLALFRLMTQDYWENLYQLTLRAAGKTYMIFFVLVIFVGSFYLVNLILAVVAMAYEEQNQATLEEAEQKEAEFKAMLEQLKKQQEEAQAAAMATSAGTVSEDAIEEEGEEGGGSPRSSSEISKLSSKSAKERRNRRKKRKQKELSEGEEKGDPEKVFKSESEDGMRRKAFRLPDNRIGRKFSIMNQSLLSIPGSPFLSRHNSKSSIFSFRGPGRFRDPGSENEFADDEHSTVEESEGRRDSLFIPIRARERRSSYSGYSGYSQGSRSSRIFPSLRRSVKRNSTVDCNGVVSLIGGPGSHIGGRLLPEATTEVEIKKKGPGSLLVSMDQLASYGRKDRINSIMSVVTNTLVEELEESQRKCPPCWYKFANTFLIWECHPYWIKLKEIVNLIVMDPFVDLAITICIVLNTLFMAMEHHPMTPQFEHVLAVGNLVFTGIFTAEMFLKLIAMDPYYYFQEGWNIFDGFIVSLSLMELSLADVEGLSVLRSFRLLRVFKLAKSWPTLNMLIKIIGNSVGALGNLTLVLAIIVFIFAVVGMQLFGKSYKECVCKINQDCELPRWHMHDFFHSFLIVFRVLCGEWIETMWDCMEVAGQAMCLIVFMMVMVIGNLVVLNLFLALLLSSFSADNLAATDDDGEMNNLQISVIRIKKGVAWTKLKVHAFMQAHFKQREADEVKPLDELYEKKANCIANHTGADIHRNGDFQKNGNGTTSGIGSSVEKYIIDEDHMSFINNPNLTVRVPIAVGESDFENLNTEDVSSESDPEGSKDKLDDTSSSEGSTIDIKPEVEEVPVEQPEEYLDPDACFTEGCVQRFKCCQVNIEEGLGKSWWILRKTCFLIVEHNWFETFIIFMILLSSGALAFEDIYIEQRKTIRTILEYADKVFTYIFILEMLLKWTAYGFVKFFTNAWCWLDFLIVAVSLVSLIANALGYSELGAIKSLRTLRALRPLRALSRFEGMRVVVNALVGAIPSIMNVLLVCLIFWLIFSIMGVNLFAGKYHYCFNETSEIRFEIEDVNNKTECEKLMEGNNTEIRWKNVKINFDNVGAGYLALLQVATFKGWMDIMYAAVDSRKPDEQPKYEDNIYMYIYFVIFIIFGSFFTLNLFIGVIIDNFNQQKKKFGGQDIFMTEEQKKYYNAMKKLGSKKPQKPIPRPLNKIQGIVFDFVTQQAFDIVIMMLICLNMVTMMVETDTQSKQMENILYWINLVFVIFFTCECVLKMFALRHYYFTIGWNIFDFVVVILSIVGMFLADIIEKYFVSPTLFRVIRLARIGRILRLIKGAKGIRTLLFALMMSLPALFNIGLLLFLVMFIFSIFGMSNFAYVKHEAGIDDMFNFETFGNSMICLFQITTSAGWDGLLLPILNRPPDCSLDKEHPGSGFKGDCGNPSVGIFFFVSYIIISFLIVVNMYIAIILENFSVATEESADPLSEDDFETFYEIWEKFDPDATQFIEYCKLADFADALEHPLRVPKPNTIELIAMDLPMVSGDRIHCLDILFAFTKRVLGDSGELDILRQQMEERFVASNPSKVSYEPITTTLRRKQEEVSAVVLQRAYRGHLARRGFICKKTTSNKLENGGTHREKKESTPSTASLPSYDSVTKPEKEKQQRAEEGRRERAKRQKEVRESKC
T3 sequence (Q9UQD0 whole entry, looked up, the tested form may be a part): as the sequence (Q9UQD0 whole entry, looked up, one chain of several, the tested form may be a part) above

COC(=O)[C@@H](NC(=O)[C@H](CCC(=O)OC(C)(C)C)NC(=O)[C@H](CC(C)C)NC(=O)[C@@H]1CCCN1C(=O)C12CC3CC(CC(C3)C1)C2)C(C)C (Adamantane1carbonyl-PLE(OtBu)V-OMe)
Activity [1]: 0.86
Kd [2]: 4.05 µM
Activity [3]: -16.9 mV
Activity [4]: 0.7
Activity [5]: -17.9 pA/pF
Activity [6]: -38.8 pA/pF
Activity [7]: 0.75
Activity (HEK293): Non-Toxic
Activity [8]: 0.76
Activity [9]: 0.87
ΔTm [10]: -2.27 °C
Activity [11]: -65.6 mV
K [12]: 9.33 10^-3/s
Activity [13]: -21.6 mV
Activity [14]: -55.2 mV
ΔTm [15]: -4.64 °C
K [16]: 1 ms
Activity [17]: -25.8 pA/pF
